What follows are compounds tested on Staphylococcus aureus (assay: Minimum inhibitory concentration against methicillin-resistant Staphylococcus aureus (MRSA) A27223 in the presence of 50% calf serum.). Details: not given.
Format: functional
Summary of the method: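 NCCLS broth MIC in Mueller-Hinton broth with 2% NaCl plus 50% calf serum. Inoculum about 5×10⁵ CFU/mL, incubated at 35 °C for 24 h. Read as the lowest concentration with no visible growth.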
For `Cc1cc(SCC2=C(C(=O)O)N3C(=O)[C@@H](NC(=O)CSc4cc(Cl)ccc4Cl)[C@H]3SC2)cc(CCC(=O)O)[n+]1CCN.O=C(O)C(F)(F)F.O=C([O-])C(F)(F)F`, the MIC was 2 µg/mL.

These compounds were tested on Staphylococcus aureus (assay: Minimum inhibitory concentration against methicillin-resistant Staphylococcus aureus (MRSA) A27223). Details: not given.
Format: functional
Summary of the method: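 Broth microdilution per NCCLS in Mueller-Hinton broth with 2% NaCl. Inoculum about 5×10⁵ CFU/mL, incubated at 35 °C for 24 h. MIC is the lowest drug concentration that inhibits all visible growth.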
`Cc1cc(SCC2=C(C(=O)O)N3C(=O)[C@@H](NC(=O)CSc4cc(Cl)ccc4Cl)[C@H]3SC2)cc(CCC(=O)O)[n+]1CCN.O=C(O)C(F)(F)F.O=C([O-])C(F)(F)F` showed an MIC of 2 µg/mL.

Each compound was assayed on Staphylococcus aureus (assay: Dose required for protective activity against methicillin-resistant Staphylococcus aureus (MRSA) A27223 in mouse following i.m. administration.). Details: im, read-out: PD50.
`Cc1cc(SCC2=C(C(=O)O)N3C(=O)[C@@H](NC(=O)CSc4cc(Cl)ccc4Cl)[C@H]3SC2)cc(CCC(=O)O)[n+]1CCN.O=C(O)C(F)(F)F.O=C([O-])C(F)(F)F` gave an ED50 of 3.9 mg/kg.
